Reference: ChEMBL document CHEMBL1158335, “Synthesis and evaluation of some new benzimidazole derivatives as potential antimicrobial agents” (2009)
Values after ≈ are worked out from the molar mass of the structure shown. Active and inactive are the calls of the source. The rule behind the calls is not given here.

Tests used:
[1] = tested on: Bacillus subtilis; test: Antibacterial activity against Bacillus subtilis MTCC 121 at 200 ug/ml after 24 hrs; assay type: functional, organism-based
How it was run: (§1)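 Organisms grown overnight at 37 °C in buffered glucose broth. A loopful (5 mm diameter) was added to buffered glucose broth containing the test compound and incubated at 37 °C for 24 h. Growth was scored against the untreated control as total inhibition, poor, medium or confluent growth.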

[2] = tested on: Bacillus subtilis; test: Antibacterial activity against Bacillus subtilis MTCC 121 at 500 ug/ml after 24 hrs; assay type: functional, organism-based; how it was run: as §1
[3] = tested on: Bacillus subtilis; test: Antibacterial activity against Bacillus subtilis MTCC 121 after 24 hrs; assay type: functional
[4] = tested on: Escherichia coli; test: Antibacterial activity against Escherichia coli ATCC 25922 at 1 ug/ml after 24 hrs; assay type: functional, organism-based; how it was run: as §1
[5] = tested on: Escherichia coli; test: Antibacterial activity against Escherichia coli ATCC 25922 at 10 ug/ml after 24 hrs; assay type: functional, organism-based; how it was run: as §1
[6] = tested on: Escherichia coli; test: Antibacterial activity against Escherichia coli ATCC 25922 at 500 ug/ml after 24 hrs; assay type: functional, organism-based; how it was run: as §1
[7] = tested on: Escherichia coli; test: Antibacterial activity against Escherichia coli ATCC 25922 after 24 hrs; assay type: functional
[8] = tested on: Candida albicans; test: Antifungal activity against Candida albicans MTCC 1637 at 30 ug/ml by cup-plate agar diffusion method; assay type: functional; conditions: for zone of inhibition at 30 µg/mL: read-out: DIZ
How it was run: (§2)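 Cup-plate agar diffusion assay against the fungal strains, with amphotericin B as the reference standard.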

[9] = tested on: Aspergillus flavus; test: Antifungal activity against Aspergillus flavus AIIMS isolate at 30 ug/ml by cup-plate agar diffusion method; assay type: functional; conditions: for zone of inhibition at 30 µg/mL: read-out: DIZ; how it was run: as §2
[10] = tested on: Aspergillus niger; test: Antifungal activity against Aspergillus niger AIIMS isolate at 30 ug/ml by cup-plate agar diffusion method; assay type: functional; conditions: for zone of inhibition at 30 µg/mL: read-out: DIZ; how it was run: as §2
[11] = tested on: Bacillus subtilis; test: Antibacterial activity against Bacillus subtilis MTCC 121 at 1 ug/ml after 24 hrs; assay type: functional, organism-based; how it was run: as §1
[12] = tested on: Bacillus subtilis; test: Antibacterial activity against Bacillus subtilis MTCC 121 at 10 ug/ml after 24 hrs; assay type: functional, organism-based; how it was run: as §1
[13] = tested on: Bacillus subtilis; test: Antibacterial activity against Bacillus subtilis MTCC 121 at 100 ug/ml after 24 hrs; assay type: functional, organism-based; how it was run: as §1
[14] = tested on: Escherichia coli; test: Antibacterial activity against Escherichia coli ATCC 25922 at 200 ug/ml after 24 hrs; assay type: functional, organism-based; how it was run: as §1
[15] = tested on: Escherichia coli; test: Antibacterial activity against Escherichia coli ATCC 25922 at 100 ug/ml after 24 hrs; assay type: functional, organism-based; how it was run: as §1

Row | SMILES | inhibition [1] | inhibition [2] | MIC ([3]; MTCC 121, 24 h) [µg/mL] | inhibition [4] | inhibition [5] | inhibition [6] | MIC ([7]; ATCC 25922, 24 h) [µg/mL] | zone of inhibition at 30 µg/mL [8] [mm] | zone of inhibition at 30 µg/mL [9] [mm] | zone of inhibition at 30 µg/mL [10] [mm] | inhibition [11] | inhibition [12] | inhibition [13] | inhibition [14] | inhibition [15] | other results
1 | Cc1nc2ccccc2n1Cc1nnc(N2C(=O)C(Cl)C2c2ccccc2)s1 (configuration not stated) | Active | Active | 200 (≈ 488 µM) | inactive | inactive | Active | 500 (≈ 1220 µM) | 16 | 16 | 10 | inactive | inactive | – | – | – | –
2 | Cc1nc2ccccc2n1Cc1nnc(N2C(=O)C(Cl)C2c2ccccc2O)s1 (configuration not stated) | Active | Active | 100 (≈ 235 µM) | inactive | – | Active | 200 (≈ 470 µM) | 10 | 10 | 16 | – | – | Active | Active | – | –
3 | Cc1nc2ccccc2n1Cc1nnc(/N=C/c2ccccc2)s1 | Active | Active | 100 (≈ 300 µM) | inactive | – | Active | 200 (≈ 600 µM) | 16 | 22 | 22 | inactive | – | Active | Active | – | –
4 | Cc1nc2ccccc2n1Cc1nnc(N2C(=O)C(Cl)C2c2ccccc2Cl)s1 (configuration not stated) | Active | Active | 200 (≈ 450 µM) | inactive | – | Active | 100 (≈ 225 µM) | – | – | – | inactive | inactive | – | Active | Active | diameter of the inhibition zone (DIZ) [8]: inactive; diameter of the inhibition zone (DIZ) [9]: inactive; diameter of the inhibition zone (DIZ) [10]: inactive
5 | COc1ccccc1C1C(Cl)C(=O)N1c1nnc(Cn2c(C)nc3ccccc32)s1 (configuration not stated) | inactive | – | – | inactive | inactive | inactive | – | < 10 | < 10 | < 10 | inactive | inactive | inactive | inactive | inactive | Activity [2]: inactive; MIC [3]: inactive; MIC [7]: inactive
6 | CC1(C)S[C@@H]2[C@H](NC(=O)[C@H](N)c3ccccc3)C(=O)N2[C@H]1C(=O)O [AMPICILLIN] | Active | Active | 10 (≈ 28.6 µM) | – | Active | Active | 10 (≈ 28.6 µM) | – | – | – | – | Active | Active | Active | Active | –
7 | Cc1nc2ccccc2n1Cc1nnc(/N=C/c2ccccc2O)s1 | Active | Active | 100 (≈ 286 µM) | inactive | inactive | Active | 200 (≈ 572 µM) | – | – | – | inactive | – | Active | Active | – | diameter of the inhibition zone (DIZ) [8]: inactive; diameter of the inhibition zone (DIZ) [9]: inactive; diameter of the inhibition zone (DIZ) [10]: inactive
8 | Cc1ccccc1/C=N/c1nnc(Cn2c(C)nc3ccccc32)s1 | Active | Active | 200 (≈ 576 µM) | inactive | – | Active | 100 (≈ 288 µM) | 10 | < 10 | 10 | inactive | inactive | – | Active | Active | –
9 | Cc1ccc(C2C(Cl)C(=O)N2c2nnc(Cn3c(C)nc4ccccc43)s2)cc1 (configuration not stated) | – | Active | 500 (≈ 1180 µM) | inactive | – | Active | 500 (≈ 1180 µM) | < 10 | 16 | 10 | inactive | inactive | – | – | – | –
10 | Cc1nc2ccccc2n1Cc1nnc(/N=C/c2ccccc2Cl)s1 | Active | Active | 100 (≈ 272 µM) | inactive | – | Active | 100 (≈ 272 µM) | – | – | – | inactive | – | Active | Active | Active | diameter of the inhibition zone (DIZ) [8]: inactive; diameter of the inhibition zone (DIZ) [9]: inactive; diameter of the inhibition zone (DIZ) [10]: inactive
11 | Cc1nc2ccccc2n1Cc1nnc(/N=C/c2ccc(N)cc2)s1 | Active | Active | 100 (≈ 287 µM) | inactive | – | Active | 200 (≈ 574 µM) | 16 | 10 | 22 | inactive | – | Active | Active | – | –
12 | Cc1nc2ccccc2n1Cc1nnc(N2C(=O)C(Cl)C2c2ccc(N)cc2)s1 (configuration not stated) | Active | Active | 100 (≈ 235 µM) | inactive | – | Active | 200 (≈ 471 µM) | 16 | 10 | 10 | – | – | Active | Active | – | –
13 | Cc1ccccc1C1C(Cl)C(=O)N1c1nnc(Cn2c(C)nc3ccccc32)s1 (configuration not stated) | Active | Active | 100 (≈ 236 µM) | inactive | – | Active | 100 (≈ 236 µM) | 10 | < 10 | 16 | inactive | – | Active | Active | Active | –
14 | Cc1nc2ccccc2n1Cc1nnc(/N=C/c2ccc(O)cc2)s1 | Active | Active | 200 (≈ 572 µM) | inactive | – | Active | 200 (≈ 572 µM) | 16 | 16 | 16 | inactive | – | – | Active | – | –
15 | Cc1nc2ccccc2n1Cc1nnc(N2C(=O)C(Cl)C2c2cccc(O)c2)s1 (configuration not stated) | Active | Active | 200 (≈ 470 µM) | inactive | – | Active | 500 (≈ 1170 µM) | – | – | – | inactive | – | – | – | – | diameter of the inhibition zone (DIZ) [8]: inactive; diameter of the inhibition zone (DIZ) [9]: inactive; diameter of the inhibition zone (DIZ) [10]: inactive
16 | COc1ccc(/C=N/c2nnc(Cn3c(C)nc4ccccc43)s2)cc1 | Active | Active | 100 (≈ 275 µM) | inactive | inactive | Active | 200 (≈ 550 µM) | 10 | 16 | 16 | inactive | – | Active | Active | – | –
17 | COc1ccc(C2C(Cl)C(=O)N2c2nnc(Cn3c(C)nc4ccccc43)s2)cc1 (configuration not stated) | Active | Active | 200 (≈ 455 µM) | inactive | – | Active | 200 (≈ 455 µM) | 10 | < 10 | < 10 | inactive | – | – | Active | – | –
18 | Cc1nc2ccccc2n1Cc1nnc(/N=C/c2ccc(Br)cc2)s1 | – | Active | 500 (≈ 1210 µM) | inactive | inactive | Active | 500 (≈ 1210 µM) | – | – | – | inactive | inactive | – | – | – | diameter of the inhibition zone (DIZ) [8]: inactive; diameter of the inhibition zone (DIZ) [9]: inactive; diameter of the inhibition zone (DIZ) [10]: inactive
19 | Cc1nc2ccccc2n1Cc1nnc(N2C(=O)C(Cl)C2c2ccc(O)cc2)s1 (configuration not stated) | Active | Active | 200 (≈ 470 µM) | inactive | inactive | Active | 500 (≈ 1170 µM) | 16 | 16 | 16 | – | – | – | – | – | –
20 | C[C@@H]1[C@H](O)[C@@H](C)/C=C/C=C/C=C/C=C/C=C/C=C/C=C/[C@H](O[C@@H]2O[C@H](C)[C@@H](O)[C@H](N)[C@@H]2O)C[C@@H]2O[C@](O)(C[C@@H](O)C[C@@H](O)[C@H](O)CC[C@@H](O)C[C@@H](O)CC(=O)O[C@H]1C)C[C@H](O)[C@H]2C(=O)O [AMPHOTERICIN B] | – | – | – | – | – | – | – | 22 | 22 | 22 | – | – | – | – | – | –
